A word on the pKd: it is −log10 of the Kd, conventionally taken in molar units.

pKd: −log10 of the molar value. Where “and” joins values, the source holds several entries; their conditions need not be identical. Equal entries are not always repeated. Positions of bridges follow the written chain, without caps; N, C: chain ends. Non-standard residues stand in square brackets, D forms with d. Residues, ends and D or L forms follow the SMILES beside them. dPhe(4-Cl) = N[C@H](Cc1ccc(Cl)cc1)C(=O)O; dPhe(4-F) = N[C@H](Cc1ccc(F)cc1)C(=O)O; d2Nal = N[C@H](Cc1ccc2ccccc2c1)C(=O)O; d3Pal = N[C@H](Cc1cccnc1)C(=O)O; ΔPro = O=C(O)[C@@H]1C=CCN1; Dap = NC[C@H](N)C(=O)O

In one test the target is T1, Gonadotropin-releasing hormone receptor (Rattus norvegicus, UniProt P30969).
T1 sequence (P30969 whole entry): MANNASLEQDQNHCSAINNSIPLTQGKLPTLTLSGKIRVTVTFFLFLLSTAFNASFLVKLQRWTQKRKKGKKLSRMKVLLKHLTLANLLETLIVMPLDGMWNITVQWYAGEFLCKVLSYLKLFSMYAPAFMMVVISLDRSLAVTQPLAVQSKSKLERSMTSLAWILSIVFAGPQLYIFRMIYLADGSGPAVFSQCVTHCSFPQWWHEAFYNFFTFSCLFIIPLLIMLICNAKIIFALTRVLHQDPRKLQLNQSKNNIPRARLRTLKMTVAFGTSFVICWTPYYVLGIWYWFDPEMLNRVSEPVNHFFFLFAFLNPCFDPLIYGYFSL
The experiment in a line: Inhibitory binding constant for Gonadotropin-releasing hormone receptor.
In turn, `CC(=O)N[C@H](Cc1ccc2ccccc2c1)C(=O)N[C@H](Cc1ccc(F)cc1)C(=O)N[C@H](Cc1c[nH]c2ccccc12)C(=O)N[C@H]1CCC(=O)NC[C@@H](C(N)=O)NC(=O)[C@@H]2CCCN2C(=O)[C@H](CCCN=C(N)N)NC(=O)[C@H](CC(C)C)NC(=O)[C@@H](CCCN=C(N)N)NC(=O)[C@H](Cc2ccc(O)cc2)NC1=O` had a pKd of 8.96.
On the same count and under the same terms, for `CC(=O)N[C@H](Cc1ccc2ccccc2c1)C(=O)N[C@H](Cc1ccc(F)cc1)C(=O)N[C@H](Cc1c[nH]c2ccccc12)C(=O)N[C@H]1CC(=O)NCCC[C@@H](C(N)=O)NC(=O)[C@@H]2CCCN2C(=O)[C@H](CCCN=C(N)N)NC(=O)[C@H](CC(C)C)NC(=O)[C@@H](CCCN=C(N)N)NC(=O)[C@H](Cc2ccc(O)cc2)NC1=O` the value was 7.39; for `CC(=O)N[C@H](Cc1ccc2ccccc2c1)C(=O)N[C@H](Cc1ccc(F)cc1)C(=O)N[C@H](Cc1c[nH]c2ccccc12)C(=O)N[C@H]1CNC(=O)C[C@@H](C(N)=O)NC(=O)[C@@H]2CCCN2C(=O)[C@H](CCCN=C(N)N)NC(=O)[C@H](CC(C)C)NC(=O)[C@@H](CCCN=C(N)N)NC(=O)[C@H](Cc2ccc(O)cc2)NC1=O`, 8.00.
Same read-out and setting: under `CC(=O)N[C@H](Cc1ccc2ccccc2c1)C(=O)N[C@H](Cc1ccc(F)cc1)C(=O)N[C@H](Cc1c[nH]c2ccccc12)C(=O)N[C@H]1CSSC[C@@H](C(N)=O)NC(=O)[C@@H]2CCCN2C(=O)[C@H](CCCN=C(N)N)NC(=O)[C@H](CC(C)C)NC(=O)[C@@H](CCCN=C(N)N)NC(=O)[C@H](Cc2ccc(O)cc2)NC1=O` stands 8.22; under `CC(=O)N[C@H](Cc1ccc2ccccc2c1)C(=O)N[C@H](Cc1ccc(F)cc1)C(=O)N[C@H](Cc1c[nH]c2ccccc12)C(=O)N[C@H]1CNC(=O)C[C@@H](C(=O)NCC(N)=O)NC(=O)[C@H](CCCNC(=N)N)NC(=O)[C@H](CC(C)C)NC(=O)[C@@H](CCCNC(=N)N)NC(=O)[C@H](Cc2ccc(O)cc2)NC1=O`, less than 7.00.
On the same count and under the same terms, for `CC(=O)N[C@H](Cc1ccc2ccccc2c1)C(=O)N[C@H](Cc1ccc(Cl)cc1)C(=O)N[C@H](Cc1cccnc1)C(=O)N[C@H]1CC(=O)NCCC[C@@H](C(N)=O)NC(=O)[C@@H]2CCCN2C(=O)[C@H](CCCNC(=N)N)NC(=O)[C@H](CC(C)C)NC(=O)[C@@H](Cc2cccnc2)NC(=O)[C@H](CCCNC(=N)N)NC1=O` the value was 7.96; for `CC(=O)NC[C@H](NC(=O)[C@@H](Cc1cccnc1)NC(=O)[C@@H](Cc1ccc(Cl)cc1)NC(=O)[C@@H](Cc1ccc2ccccc2c1)NC(C)=O)C(=O)N[C@@H](CCCN=C(N)N)C(=O)N[C@H](Cc1cccnc1)C(=O)N[C@@H](CC(C)C)C(=O)N[C@@H](CCCN=C(N)N)C(=O)N1CCC[C@H]1C(=O)N[C@@H](CC(N)=O)C(N)=O`, 9.00; for `CC(=O)N[C@H](Cc1ccc2ccccc2c1)C(=O)N[C@H](Cc1ccc(Cl)cc1)C(=O)N[C@H](Cc1cccnc1)C(=O)N[C@H]1CC(=O)NC[C@@H](C(N)=O)NC(=O)[C@@H]2CCCN2C(=O)[C@H](CCCNC(=N)N)NC(=O)[C@H](CC(C)C)NC(=O)[C@@H](Cc2cccnc2)NC(=O)[C@H](CCCNC(=N)N)NC1=O`, 8.96.
Take `CC(=O)N[C@H](Cc1ccc2ccccc2c1)C(=O)N[C@H](Cc1ccc(Cl)cc1)C(=O)N[C@H](Cc1cccnc1)C(=O)N[C@H]1CCC(=O)NC[C@@H](C(N)=O)NC(=O)[C@@H]2CCCN2C(=O)[C@H](CCCNC(=N)N)NC(=O)[C@H](CC(C)C)NC(=O)[C@@H](Cc2cccnc2)NC(=O)[C@H](CCCNC(=N)N)NC1=O` [listing 1 of 2 here]: the pKd was 9.00.
For `CC(=O)N[C@H](Cc1ccc2ccccc2c1)C(=O)N[C@H](Cc1ccc(Cl)cc1)C(=O)N[C@H](Cc1cccnc1)C(=O)N[C@H]1CSSC[C@@H](C(N)=O)NC(=O)[C@@H]2CCCN2C(=O)[C@H](CCCNC(=N)N)NC(=O)[C@H](CC(C)C)NC(=O)[C@@H](Cc2cccnc2)NC(=O)[C@H](CCCNC(=N)N)NC1=O` (Ac-[d2Nal][dPhe(4-Cl)][d3Pal]CR[d3Pal]LRPC-NH2; disulfide 4-10), the negative-log Kd (pKd) is 9.10.
On the same count and under the same terms, under `CC(=O)N[C@H](Cc1ccc2ccccc2c1)C(=O)N[C@H](Cc1ccc(Cl)cc1)C(=O)N[C@H](Cc1cccnc1)C(=O)N[C@@H](CO)C(=O)N[C@@H](CCCNC(=N)N)C(=O)N[C@H](Cc1cccnc1)C(=O)N[C@@H](CC(C)C)C(=O)N[C@@H](CCCNC(=N)N)C(=O)N1CCC[C@H]1C(=O)N[C@H](C)C(N)=O` (Ac-[d2Nal][dPhe(4-Cl)][d3Pal]SR[d3Pal]LRP[dA]-NH2) [listing 1 of 2 here] stands 9.62; under `CC(=O)N[C@H](Cc1ccc2ccccc2c1)C(=O)N[C@H](Cc1ccc(Cl)cc1)C(=O)N[C@H](Cc1cccnc1)C(=O)N[C@H]1CNC(=O)C[C@@H](C(N)=O)NC(=O)[C@@H]2CCCN2C(=O)[C@H](CCCNC(=N)N)NC(=O)[C@H](CC(C)C)NC(=O)[C@@H](Cc2cccnc2)NC(=O)[C@H](CCCNC(=N)N)NC1=O` (Ac-[d2Nal][dPhe(4-Cl)][d3Pal][Dap]R[d3Pal]LRPD-NH2; lactam 4-10), 8.35 and 8.00.
On the same count and under the same terms, for `CC(=O)N1CC=C[C@H]1C(=O)N[C@H](Cc1ccc(F)cc1)C(=O)N[C@H](Cc1c[nH]c2ccccc12)C(=O)N[C@@H](CO)C(=O)N[C@@H](Cc1ccc(O)cc1)C(=O)N[C@H](Cc1c[nH]c2ccccc12)C(=O)N[C@@H](CC(C)C)C(=O)N[C@@H](CCCNC(=N)N)C(=O)N1CCC[C@H]1C(=O)NCC(N)=O` (Ac-[ΔPro][dPhe(4-F)][dW]SY[dW]LRPG-NH2) the value was 9.57.

The subject of another test is Rattus norvegicus. The experiment in a line: In vivo antiovulatory assay (AOA) carried out in rats injected sc. The class given is functional. The procedure, abridged: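 Antiovulatory assay following Corbin and Beattie. Cycling rats injected sc at noon on proestrus with peptide dissolved in saline (200 μL). Dose in micrograms; read-out is the number of rats ovulating out of the total.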
With `CC(C)C[C@@H]1NC(=O)[C@@H](CCCN=C(N)N)NC(=O)[C@H](Cc2ccc(O)cc2)NC(=O)[C@@H](NC(=O)[C@@H](Cc2c[nH]c3ccccc23)NC(=O)[C@@H](Cc2ccc(F)cc2)NC(=O)[C@H](N)Cc2ccc3ccccc3c2)CSSC[C@@H](C(N)=O)NC(=O)[C@@H]2CCCN2C(=O)[C@H](CCCN=C(N)N)NC1=O`, the Dose is 50 µg and 100 µg.
On the same count and under the same terms, for `CC(=O)N[C@H](Cc1ccc2ccccc2c1)C(=O)N[C@H](Cc1ccc(Cl)cc1)C(=O)N[C@H](Cc1cccnc1)C(=O)N[C@H]1CCC(=O)NC[C@@H](C(N)=O)NC(=O)[C@@H]2CCCN2C(=O)[C@H](CCCNC(=N)N)NC(=O)[C@H](CC(C)C)NC(=O)[C@@H](Cc2cccnc2)NC(=O)[C@H](CCCNC(=N)N)NC1=O` [listing 2 of 2 here] the value was 10 µg and 25 µg; for `CC(=O)N[C@H](Cc1ccc2ccccc2c1)C(=O)N[C@H](Cc1ccc(Cl)cc1)C(=O)N[C@H](Cc1cccnc1)C(=O)N[C@@H](CO)C(=O)N[C@@H](CCCNC(=N)N)C(=O)N[C@H](Cc1cccnc1)C(=O)N[C@@H](CC(C)C)C(=O)N[C@@H](CCCNC(=N)N)C(=O)N1CCC[C@H]1C(=O)N[C@H](C)C(N)=O` (Ac-[d2Nal][dPhe(4-Cl)][d3Pal]SR[d3Pal]LRP[dA]-NH2) [listing 2 of 2 here], 0.5 µg and 1 µg; for `CC(=O)N[C@H](Cc1ccc2ccccc2c1)C(=O)N[C@H](Cc1ccc(F)cc1)C(=O)N[C@H](Cc1c[nH]c2ccccc12)C(=O)N[C@H]1CC(=O)NC[C@@H](C(N)=O)NC(=O)[C@@H]2CCCN2C(=O)[C@H](CCCN=C(N)N)NC(=O)[C@H](CC(C)C)NC(=O)[C@@H](CCCN=C(N)N)NC(=O)[C@H](Cc2ccc(O)cc2)NC1=O` (Ac-[d2Nal][dPhe(4-F)][dW]DY[dR]LRP[Dap]-NH2; lactam 4-10), 1 µg and 2.5 µg.

The values above are taken from ChEMBL document CHEMBL1124067, “Design of potent cyclic gonadotropin releasing hormone antagonists” (J Med Chem, 1988).
